# Assay outcomes: PubChem, Johns Hopkins Ion Channel Center
# Compounds with a hit are over-represented: about 2.3% of the library has one in this group of screens.
# TRPC4 PAM – allosteric potentiators of mouse TRPC4 channel; Q9QUQ5; HEK293 TRPC4beta/mu-opioid, DAMGO EC20, Fluo-4 Ca2+ flux; hits give high values; B-score at 10 µM; hit rate 0.42% among 310,000; AID 2227;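 active = B-score of calcium response area above 5 SD of library B-scores, with initial fluorescence ratio within 5 SD of library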;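 also: B-score of integrated fluorescence ratio over time as area under calcium response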
# TRPC4 agonist – opens the mouse TRPC4 cation channel | HEK293 TRPC4beta/mu-opioid, Fluo4 calcium fluorescence; hits give high values | Q9QUQ5 | hit rate 0.49% among 310,000 | B-score at 10 µM;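 active = B-score above 5 SD of library B-scores, and initial fluorescence ratio not above library mean plus 5 SD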;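 also: positive B-score marks a calcium rise read as TRPC4 activation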
#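 Material: HEK293 stable line with TRPC4beta plus mu-opioid receptor; technique: Fluo4 calcium-sensitive dye fluorescence, kinetic, 1 Hz baseline; timing: Fluo4 dye loading 45 min at room temperature, 110 s recording; controls: assay buffer as low control, maximal DAMGO as high control; read-out: integrated baseline-normalised fluorescence ratio, converted to per-well B score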
# TRPC4 block – TRPC4 (mouse) channel inhibition; HEK293 TRPC4beta/mu-opioid, DAMGO-evoked Fluo4 calcium flux; hits give low values; B-score at 10 µM; hit rate 0.39% among 300,000;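 active = B-score over 3 SD under the library average, no early fluorescence shift, positive overall ratio signal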
#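 Material: HEK293 cells with stable TRPC4beta plus mu-opioid receptor expression; probe or stimulus: DAMGO in two steps, submaximal then maximal; technique: Fluo4 calcium fluorescence by kinetic imaging, 5 s 1 Hz baseline; measure: integrated fluorescence ratio relative to baseline, converted to per-well B score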
# TRPC6 inh – mouse TRPC6 channel inhibition. Q61143. HEK293-TRPC6, membrane potential dye, ACh-evoked depolarization; hits give low values. B-score at 10 µM. hit rate 1.1% among 310,000;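 active = B-score under library mean minus 3 SD, initial fluorescence not abnormally high, positive integrated signal ratio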;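 also: B-score derived from integrated fluorescence ratio over the kinetic read; more negative B-score means stronger inhibition of depolarization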
# TRPC6 activator – mouse TRPC6 channel activation. HEK293-TRPC6 membrane potential dye fluorescence; hits give high values. B-score at 10 µM. Q61143. hit rate 0.13% among 310,000;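 active = B-score of the integrated fluorescence ratio above library mean plus 3 SD, and starting fluorescence ratio within library mean plus 5 SD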;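 also: higher score means more depolarization so channel activation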
# Active calls of the source: *; i = inactive.
SMILES,TRPC4 PAM,TRPC4 agonist,TRPC4 block,TRPC6 inh,TRPC6 activator
CC(C)c1ccc(NC(=O)C2C3C=CC4(O3)C2C(=O)N(CCCN2CCCCC2)C4C(=O)NC2CCCCC2)cc1 (stereo unspecified),i,66*,-6*,i,i
COc1ccc(N(CC(=O)NC2CCCC2)C(=O)Cn2nnc(-c3ccc(F)cc3)n2)cc1,i,i,i,i,i
O=C(NC1CCCC1)c1sc(=S)n2c1[nH]c(=O)c1ccccc12,i,83*,i,i,i
CCOc1ccc(NS(=O)(=O)c2csc(C(N)=O)c2)cc1,i,i,i,i,i
O=c1c2ccc(Cl)cc2nc(-c2ccc([N+](=O)[O-])cc2)n1O,i,63*,i,i,i
Cc1nn(-c2ccccc2)c2nc(-c3ccccc3)cc(C(=O)N3CCOCC3)c12,14*,i,i,i,i
Fc1ccc(-c2nnc(CN3CCN(c4ncc(C(F)(F)F)cc4Cl)CC3)o2)cc1,i,109*,i,i,i
O=C(N/N=C/c1cccs1)C1COc2ccccc2O1 (stereo unspecified),i,i,i,i,i
Cc1ccc2nc(-c3ccccc3)cc(C(=O)N(C)CC(=O)Nc3ccccc3Br)c2c1,i,i,i,i,i
N=c1c2c(-c3ccccc3)c(-c3ccccc3)n(Cc3ccccc3)c2ncn1CCCn1ccnc1,i,i,i,-6.6*,i
Cc1ccc2[nH]c(C(=O)N3CCCCC3)cc2c1,i,i,i,i,i
Cc1ccc(NC(=O)CN2C(=O)NC3(CCCc4ccccc43)C2=O)c([N+](=O)[O-])c1 (stereo unspecified),i,i,i,i,i
CCn1cc(CNCc2cn(-c3ccccc3C)nc2-c2ccc(OC)c(F)c2)cn1,i,129*,i,i,i
Cc1cc(NC(=O)CSCC(=O)Nc2ccccc2Oc2ccccc2)no1,i,i,i,i,i
CCCSc1cc(N)cc([N+](=O)[O-])c1,i,i,-5*,i,i
CNC(CC(C)C)C(=O)NC1C(=O)NC(CC(N)=O)C(=O)NC2C(=O)NC3C(=O)NC(C(=O)NC(C(=O)O)c4cc(O)cc(O)c4-c4cc3ccc4O)C(O)c3ccc(c(Cl)c3)Oc3cc2cc(c3OC2OC(CO)C(O)C(O)C2OC2CC(C)(N)C(O)C(C)O2)Oc2ccc(cc2Cl)C1O (stereo unspecified),i,i,i,i,i
COc1ccc(N/C(C)=C2/C(=O)C(=O)N(CCO)C2c2ccc(Br)cc2)cc1 (stereo unspecified),43*,123*,i,i,i
Cc1ccc(C)c(CN2CCC(CNC(=O)Nc3ccc(Cl)cc3)CC2)c1,14*,i,i,i,i
CC1CCN(S(=O)(=O)c2ccc(Cl)cc2Br)CC1,i,i,i,i,i
CN(C)CCC(=O)c1ccc(Cl)cc1,i,i,i,i,i
COc1ccc(S(=O)(=O)N2CCCCC2)cc1NC(=O)c1ccc([N+](=O)[O-])o1,i,i,i,i,i
CC(=O)Nc1ccc(CN2CCCC(C(=O)c3cccc(C(F)(F)F)c3)C2)cc1 (stereo unspecified),i,88*,i,i,i
O=C(NCCCN1CCCC1)c1ccc(CS(=O)(=O)c2c(Cl)cccc2Cl)o1,i,i,i,i,i
Cc1ccc(C)c(NC(=S)N(C)CCc2ccccn2)c1,i,74*,i,i,i
O=C(c1ccc(F)cc1)N1CCN(c2ccc([N+](=O)[O-])cc2-n2cccc2)CC1,24*,i,i,i,i
O=C(COC(=O)C1CC1)Nc1nc(-c2ccc(F)c(F)c2)cs1,i,i,-6*,i,i
COC(=O)[C@]1(CC(C)C)N[C@H](c2ccc(-c3ccc(F)cc3)c(OC)c2)[C@@H]2C(=O)N(C)C(=O)[C@@H]21,i,i,i,i,i
O=C(NC1CCCC1)c1cc2cc(Br)ccc2o1,i,i,i,i,i
CCCCCCCCCCOC(=O)Cn1c(COc2ccccc2C)[n+](C)c2ccccc21,i,i,-6*,i,i
OC1(c2cccs2)CN(c2ccc(Br)cc2)C2=[N+]1CCCS2 (stereo unspecified),i,i,i,i,i
